In ChEMBL document CHEMBL4813946, “Discovery of novel 4-azaaryl-N-phenylpyrimidin-2-amine derivatives as potent and selective FLT3 inhibitors for acute myeloid leukaemia with FLT3 mutations” (Eur J Med Chem, 2021):
Active and inactive are the calls of the source. The rule behind the calls is not given here.

Assays:
[1] = biological target: T1, Receptor-type tyrosine-protein kinase FLT3 (Homo sapiens, UniProt P36888); assay: Inhibition of wild type FLT3 (unknown origin) using Glu/Tyr peptide substrate incubated for 120 mins measured after 40 mins incubation under dark by ADP-glo based luminescence assay
T1 sequence (P36888 whole entry): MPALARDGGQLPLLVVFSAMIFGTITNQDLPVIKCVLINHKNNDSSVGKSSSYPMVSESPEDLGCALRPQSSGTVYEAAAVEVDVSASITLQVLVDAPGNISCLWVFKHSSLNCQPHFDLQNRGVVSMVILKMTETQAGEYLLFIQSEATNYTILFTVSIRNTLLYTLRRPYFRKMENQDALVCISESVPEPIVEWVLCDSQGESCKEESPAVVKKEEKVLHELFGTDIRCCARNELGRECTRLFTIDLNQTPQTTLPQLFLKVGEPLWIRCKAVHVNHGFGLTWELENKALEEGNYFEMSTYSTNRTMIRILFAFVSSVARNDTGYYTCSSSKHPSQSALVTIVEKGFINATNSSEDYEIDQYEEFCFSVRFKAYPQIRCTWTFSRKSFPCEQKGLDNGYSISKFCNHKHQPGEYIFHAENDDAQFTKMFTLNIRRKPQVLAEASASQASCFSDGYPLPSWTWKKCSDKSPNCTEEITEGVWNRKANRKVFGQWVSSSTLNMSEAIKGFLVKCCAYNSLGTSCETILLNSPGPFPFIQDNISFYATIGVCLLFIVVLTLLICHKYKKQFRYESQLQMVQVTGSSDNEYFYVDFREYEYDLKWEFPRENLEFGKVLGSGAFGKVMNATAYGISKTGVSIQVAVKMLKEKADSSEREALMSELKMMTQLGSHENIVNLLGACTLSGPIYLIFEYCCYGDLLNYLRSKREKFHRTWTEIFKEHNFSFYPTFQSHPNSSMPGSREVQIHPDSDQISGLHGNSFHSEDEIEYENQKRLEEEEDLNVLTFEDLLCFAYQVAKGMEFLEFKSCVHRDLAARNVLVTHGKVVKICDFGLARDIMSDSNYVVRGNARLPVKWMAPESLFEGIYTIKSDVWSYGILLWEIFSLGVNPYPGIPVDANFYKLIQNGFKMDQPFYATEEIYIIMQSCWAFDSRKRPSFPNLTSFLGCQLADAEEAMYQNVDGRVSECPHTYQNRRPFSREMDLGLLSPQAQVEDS
Procedure, shortened: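 In-house ADP-Glo assay with poly(Glu,Tyr) 4:1 substrate in 40 mM Tris pH 7.5, 20 mM MgCl2, 50 µM DTT, 0.1 mg/mL BSA. Kinase at 20 nM. ADP-Glo reagent 40 min in the dark, detection reagent 30–40 min, then luminescence. Ki was derived from IC50 by Cheng-Prusoff.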

[2] = biological target: Cyclin-dependent kinase 1/cyclin B1 (Homo sapiens, UniProt P06493); assay: Inhibition of CDK1/cyclin B (unknown origin) using histone 1 protein substrate incubated for 120 mins measured after 40 mins incubation under dark by ADP-glo based luminescence assay; assay type: protein-complex assay
Cyclin-dependent kinase 1/cyclin B1, sequence (P06493 whole entry): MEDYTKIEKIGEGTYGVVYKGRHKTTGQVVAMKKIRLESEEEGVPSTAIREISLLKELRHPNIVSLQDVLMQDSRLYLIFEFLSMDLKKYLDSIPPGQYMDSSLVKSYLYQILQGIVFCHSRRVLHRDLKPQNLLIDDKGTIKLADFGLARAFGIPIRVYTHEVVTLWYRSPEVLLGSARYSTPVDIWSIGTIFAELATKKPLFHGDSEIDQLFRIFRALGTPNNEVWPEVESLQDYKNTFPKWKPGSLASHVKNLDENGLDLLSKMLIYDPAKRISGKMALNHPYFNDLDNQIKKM
Cyclin-dependent kinase 1/cyclin B1, sequence (P14635 whole entry, further chain): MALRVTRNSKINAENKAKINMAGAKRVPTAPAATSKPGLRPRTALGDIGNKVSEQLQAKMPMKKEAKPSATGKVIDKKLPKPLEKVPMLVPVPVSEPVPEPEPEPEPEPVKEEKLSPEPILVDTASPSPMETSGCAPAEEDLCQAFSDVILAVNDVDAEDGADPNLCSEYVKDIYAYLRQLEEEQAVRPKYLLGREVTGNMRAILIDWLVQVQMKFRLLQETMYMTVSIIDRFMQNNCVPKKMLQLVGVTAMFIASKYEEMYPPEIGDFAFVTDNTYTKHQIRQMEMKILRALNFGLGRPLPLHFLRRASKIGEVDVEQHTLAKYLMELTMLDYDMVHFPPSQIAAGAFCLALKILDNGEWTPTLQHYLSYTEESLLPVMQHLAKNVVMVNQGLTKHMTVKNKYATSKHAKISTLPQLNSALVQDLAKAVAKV
Procedure, shortened: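 In-house ADP-Glo assay with 2 mM DMSO stocks. Kinases were CDK1/cyclin B at 1 nM, CDK2/cyclin E1 at 10 nM and CDK7/cyclin H/MAT1 at 40 nM. Substrate was histone 1 for CDK1 and CDK2, and a RNA pol II CTD peptide for CDK7. Compound at 8–10 concentrations, 1:3 serial, final DMSO 0.5%. Reactions ran 60–120 min at room temperature, then ADP-Glo reagent 40 min in the dark, then detection reagent 40 min, read by luminescence. Ki was derived from IC50 by Cheng-Prusoff.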

MV4-11 [3] = assay: Induction of apoptosis in human MV4-11 cells assessed as late apoptotic cells at 1 x GI50 concentration incubated for 24 hrs by annexin V-FITC and propidium iodide staining based flow cytometry (reference value: 12.45 %); assay type: functional
MV4-11 [4] = assay: Induction of apoptosis in human MV4-11 cells assessed as late apoptotic cells at 20 x GI50 concentration incubated for 24 hrs by annexin V-FITC and propidium iodide staining based flow cytometry (reference value: 12.45 %); assay type: functional
MV4-11 [5] = assay: Induction of apoptosis in human MV4-11 cells assessed as necrotic cells at 1 x GI50 concentration incubated for 48 hrs by annexin V-FITC and propidium iodide staining based flow cytometry (reference value: 0.45 %); assay type: functional
MV4-11 [6] = assay: Induction of apoptosis in human MV4-11 cells assessed as late apoptotic cells at 10 x GI50 concentration incubated for 48 hrs by annexin V-FITC and propidium iodide staining based flow cytometry (reference value: 6.59 %); assay type: functional
MV4-11 [7] = assay: Induction of apoptosis in human MV4-11 cells assessed as viable cells at 20 x GI50 concentration incubated for 48 hrs by annexin V-FITC and propidium iodide staining based flow cytometry (reference value: 91.87 %); assay type: functional
U-937 [8] = assay: Induction of apoptosis in human U937 cells assessed as viable cells at 1 x GI50 concentration incubated for 24 hrs by annexin V-FITC and propidium iodide staining based flow cytometry (reference value: 86.80 %); assay type: functional
U-937 [9] = assay: Induction of apoptosis in human U937 cells assessed as late apoptotic cells at 5 x GI50 concentration incubated for 24 hrs by annexin V-FITC and propidium iodide staining based flow cytometry (Rvb =10.30 %); assay type: functional
U-937 [10] = assay: Induction of apoptosis in human U937 cells assessed as viable cells at 5 x GI50 concentration incubated for 24 hrs by annexin V-FITC and propidium iodide staining based flow cytometry (reference value: 86.80 %); assay type: functional
U-937 [11] = assay: Induction of apoptosis in human U937 cells assessed as necrotic cells at 20 x GI50 concentration incubated for 24 hrs by annexin V-FITC and propidium iodide staining based flow cytometry (reference value: 10.30 %); assay type: functional
[12] = biological target: Receptor-type tyrosine-protein kinase FLT3 (Homo sapiens) (UniProt P36888); assay: Inhibition of FLT3-mediated signalling pathway in human MV4-11 cells assessed as increase in caspase 3 expression upto 20 x GI50 concentration incubated for 6 hrs by western blot analysis; assay type: cell-based
Procedure, shortened: (§1)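 Cells lysed in phosphate lysis buffer with protease inhibitors and protein quantified. Western blots probed phospho and total STAT5, AKT, ERK, S6RP and eIF4E, plus full-length and cleaved PARP and caspase-3, with β-actin as loading control. At least two independent experiments.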

U-937 [13] = assay: Induction of apoptosis in human U937 cells assessed as early apoptotic cells at 10 x GI50 concentration incubated for 48 hrs by annexin V-FITC staining based flow cytometry (reference value: 2.78 %); assay type: functional
U-937 [14] = assay: Antiproliferative activity against human U-937 cells harboring wild type/low FLT3 assessed as reduction in cell viability after 72 hrs by resazurin assay; assay type: functional
Procedure, shortened: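 Cells seeded and pre-incubated 24 h at 37 °C, 5% CO2, then given a five-fold dilution series of compound (from 10 mM DMSO stock) in medium, in triplicate. Resazurin added after 72 h exposure, 4 h in dark at 37 °C. Fluorescence read at 570/585 nm, normalised to DMSO vehicle. GI50 by non-linear regression; mean ± SD of at least two replicates.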

[15] = biological target: Receptor-type tyrosine-protein kinase FLT3 (Homo sapiens) (UniProt P36888); assay: Inhibition of FLT3-mediated signalling pathway in human U-937 cells assessed as inhibition of eIF4E phosphorylation upto 20 x GI50 concentration incubated for 6 hrs by western blot analysis; assay type: cell-based; procedure, shortened: as §1

Compound: CC(=O)N1CCN(c2ccc(Nc3nccc(-c4cn(C)c5ncccc45)n3)cc2)CC1
- Ki [1]: 9 nM
- Ki [2]: > 5000 nM
- Activity (MV4-11 [3]): 14.35%
- Activity (MV4-11 [4]): 2.03%
- Activity (MV4-11 [5]): 0.8%
- Activity (MV4-11 [6]): 23.5%
- Activity (MV4-11 [7]): 64.18%
- Activity (U-937 [8]): 88.19%
- Activity (U-937 [9]): 9.79%
- Activity (U-937 [10]): 86.36%
- Activity (U-937 [11]): 10.43%
- Activity [12]: Active
- Activity (U-937 [13]): 3.06%
- GI50 (U-937 [14]): > 10000 nM
- inhibition [15]: Active
